# According to ChEMBL document CHEMBL4138101, “Rhodium-catalyzed C-H bond activation for the synthesis of quinonoid compounds: Significant Anti-Trypanosoma cruzi activities and electrochemical studies of functionalized quinones” (Eur J Med Chem, 2017):
# Key:
# [1] = tested on: Trypanosoma cruzi; assay: Antitrypanosomal activity against bloodstream forms of Trypanosoma cruzi Y isolated from parasite infected Albino Swiss mouse assessed as induction of parasite lysis incubated for 24 hrs by Neubauer chamber based cell counting method; format: functional, organism-based
# Outline: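 Bloodstream trypomastigotes were taken from infected mice at peak parasitemia by differential centrifugation and resuspended at 10x10^6 cells/mL in DMES medium. They were mixed 1:1 with compound at twice the final concentration, with DMSO final ≤0.1%, and incubated at 37°C for 24 h. Benznidazole was the control. Counts were made in a Neubauer chamber, giving IC50/24 h as the concentration causing 50% parasite lysis.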
# [2] = Cytotoxicity against Swiss albino mouse peritoneal macrophages after 24 hrs by PrestoBlue dye based assay; format: cell-based, Peritoneal macrophage; details: read-out: LC50
# [3] = Selectivity index, ratio of LC50 for cytotoxicity against Swiss albino mouse peritoneal macrophages to IC50 for Antitrypanosomal activity against bloodstream forms of Trypanosoma cruzi Y isolated from parasite infected Albino Swiss mouse; format: toxicity; details: read-out: Ratio LC50/IC50
# [4] = tested on: Trypanosoma cruzi; assay: Potency index, ratio of juglone IC50 to compound IC50 for antitrypanosomal activity against bloodstream forms of Trypanosoma cruzi Y isolated from parasite infected Albino Swiss mouse; format: functional
Structure (SMILES),IC50 [1],CC50 at 24 h [2],selectivity ratio [3],Ratio [4]
COc1cccc2c1C(=O)C=CC2=O,1.02 µM,–,–,–
CC(=O)Oc1cccc2c1C(=O)C=CC2=O,0.16 µM,–,–,–
CC(C)(C)C1=CC(=O)C(Br)=CC1=O,14.1 µM,42.3 µM,3,–
COC1=C(I)C(=O)C(I)=C(OC)C1=O,1.94 µM,27.7 µM,–,–
O=C1C=CC(=O)C([Se]c2ccccc2)=C1,16 µM,13.8 µM,0.86,–
Nc1c(I)ccc2c1C(=O)C=CC2=O,0.56 µM,13.1 µM,23.4,–
COc1ccc2c(c1I)C(=O)C=CC2=O,1.17 µM,14.2 µM,12.1,–
O=C1C=C(I)C(=O)c2ccccc21,1.79 µM,14.7 µM,8.2,–
CC1=CC(=O)c2c(ccc(I)c2O)C1=O,0.99 µM,15.7 µM,15.8,–
O=C1C=CC(=O)c2c(O)c(I)cc(I)c21,24.8 µM,> 100 µM,> 5.1,–
O=C1C=CC(=O)c2c(C#Cc3ccccc3)cccc21,2.2 µM,12.5 µM,5.7,–
O=C1C=C(Br)C(=O)C(Cl)=C1Cl,15.4 µM,> 100 µM,> 6.5,–
Cc1cc(I)c2c(c1)C(=O)C=CC2=O,0.49 µM,12.1 µM,24.7,–
O=C1C=CC(=O)c2c(I)ccc(I)c21,0.22 µM,12.9 µM,–,–
CCOC(=O)/C=C/c1cccc2c1C(=O)C=CC2=O,6.03 µM,12.7 µM,2.1,–
O=C1C(Cl)=C(Cl)C(=O)c2c(I)cccc21,7.26 µM,27.8 µM,3.8,–
CC(C)(C)C1=CC(=O)C(I)=CC1=O,12.8 µM,35.9 µM,2.8,–
CC(=O)Oc1cccc2c1C(=O)C(Br)=CC2=O,0.85 µM,–,–,–
COC1=C(I)C(=O)C=CC1=O,23.9 µM,32.6 µM,1.4,–
COc1cc2c(c(I)c1OC)C(=O)C=CC2=O,1.62 µM,12.2 µM,7.5,–

Structure (SMILES),IC50 [1],CC50 at 24 h [2],selectivity ratio [3],Ratio [4]
COC(=O)c1ccc(I)c2c1C(=O)C=CC2=O,1.61 µM,13.9 µM,8.7,–
COc1c(I)ccc2c1C(=O)C=C(C)C2=O,4.06 µM,24.7 µM,6.1,–
O=C1C(Br)=CC(=O)c2c(I)cccc21,1.38 µM,12.2 µM,8.8,4.7
COc1c(I)ccc2c1C(=O)C=CC2=O,1.35 µM,13.3 µM,9.8,–
O=C1C=CC(=O)c2c1ccc(I)c2O,42 µM,> 100 µM,> 4.6,–
CC1=C(C)C(=O)C(I)=CC1=O,10.1 µM,15.4 µM,1.5,–
O=C1C=CC(=O)C(Br)=C1,21.5 µM,34.4 µM,1.6,–
O=C1C=C(I)C(=O)C(Cl)=C1Cl,27 µM,> 100 µM,> 4.7,–
O=C1C=C([Se]c2ccccc2)C(=O)c2ccccc21,1.13 µM,12.7 µM,11.2,–
O=C1C=CC(=O)c2c(/C=C/c3ccccc3)cccc21,0.19 µM,11.9 µM,62.5,–
O=C1C=CC(=O)c2c(I)cccc21,0.59 µM,11.5 µM,19.5,–
O=C1C=C([Se]c2ccccc2)C(=O)C=C1[Se]c1ccccc1,83.4 µM,> 100 µM,> 1.2,–
O=C1C(Br)=C(Br)C(=O)c2c(I)cccc21,2.25 µM,11.8 µM,5.3,–
O=C1C=CC(=O)C(I)=C1,60.6 µM,86 µM,–,–
O=C1C=CC(=O)c2c1cccc2-c1ccccc1,1.24 µM,12.7 µM,10.2,5.2
COc1ccc(I)c2c1C(=O)C=CC2=O,3.54 µM,13.6 µM,3.8,–
"O=C1C=C(Br)C(=O)c2ccccc21 [2-Bromo-1,4-naphthoquinone]",1.37 µM,–,–,–
O=C(Cn1ccnc1[N+](=O)[O-])NCc1ccccc1 [BENZNIDAZOLE],9.68 µM,> 4000 µM,> 413,–
O=C1C=CC(=O)c2c(O)cccc21 [JUGLONE],6.51 µM,–,–,–
CC1=CC(=O)c2c(O)cccc2C1=O [PLUMBAGIN],1.38 µM,–,–,–
